The source of these data is ChEMBL document CHEMBL3621072, “Design, Virtual Screening, and Synthesis of Antagonists of αIIbβ3 as Antiplatelet Agents” (J Med Chem, 2015).

As usually defined, the IC50 is the concentration that gives 50% inhibition. Read a high IC50 as lower potency.

The first experiment deals with T1, Integrin alpha-IIb/beta-3 (Homo sapiens, UniProt P05106+P08514). Description: Inhibition of FITC-labeled fibrinogen binding to integrin alpha2bbeta3 closed form in human washed platelets. In a few lines: (§1)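 Suspension of washed human platelets; αIIbβ3 binding of fluorescein isothiocyanate-labeled fibrinogen (FITC-Fg) measured, inhibition by test compound expressed as IC50. Pure enantiomers tested.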
T1 sequence (P05106 27-788 limits assumed): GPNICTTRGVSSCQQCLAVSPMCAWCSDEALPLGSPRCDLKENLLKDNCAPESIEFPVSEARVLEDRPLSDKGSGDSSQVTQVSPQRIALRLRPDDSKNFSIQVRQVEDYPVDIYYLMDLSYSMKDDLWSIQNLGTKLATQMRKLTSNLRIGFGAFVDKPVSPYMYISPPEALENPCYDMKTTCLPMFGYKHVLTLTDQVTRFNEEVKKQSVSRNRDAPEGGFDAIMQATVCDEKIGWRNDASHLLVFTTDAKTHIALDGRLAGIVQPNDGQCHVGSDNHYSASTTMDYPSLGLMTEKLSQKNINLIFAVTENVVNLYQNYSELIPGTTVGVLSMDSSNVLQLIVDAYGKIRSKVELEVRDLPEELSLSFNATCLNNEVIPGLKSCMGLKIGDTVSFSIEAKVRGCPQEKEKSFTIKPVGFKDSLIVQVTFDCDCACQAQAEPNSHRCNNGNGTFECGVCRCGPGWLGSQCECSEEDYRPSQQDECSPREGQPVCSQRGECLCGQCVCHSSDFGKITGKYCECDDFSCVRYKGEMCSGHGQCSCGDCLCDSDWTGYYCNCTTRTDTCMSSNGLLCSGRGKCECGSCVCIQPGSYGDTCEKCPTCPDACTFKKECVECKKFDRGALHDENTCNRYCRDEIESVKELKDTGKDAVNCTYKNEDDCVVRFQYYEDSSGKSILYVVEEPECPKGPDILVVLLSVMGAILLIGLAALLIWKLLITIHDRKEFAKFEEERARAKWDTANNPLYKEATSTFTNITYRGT
T1 sequence (P08514 32-887 limits assumed): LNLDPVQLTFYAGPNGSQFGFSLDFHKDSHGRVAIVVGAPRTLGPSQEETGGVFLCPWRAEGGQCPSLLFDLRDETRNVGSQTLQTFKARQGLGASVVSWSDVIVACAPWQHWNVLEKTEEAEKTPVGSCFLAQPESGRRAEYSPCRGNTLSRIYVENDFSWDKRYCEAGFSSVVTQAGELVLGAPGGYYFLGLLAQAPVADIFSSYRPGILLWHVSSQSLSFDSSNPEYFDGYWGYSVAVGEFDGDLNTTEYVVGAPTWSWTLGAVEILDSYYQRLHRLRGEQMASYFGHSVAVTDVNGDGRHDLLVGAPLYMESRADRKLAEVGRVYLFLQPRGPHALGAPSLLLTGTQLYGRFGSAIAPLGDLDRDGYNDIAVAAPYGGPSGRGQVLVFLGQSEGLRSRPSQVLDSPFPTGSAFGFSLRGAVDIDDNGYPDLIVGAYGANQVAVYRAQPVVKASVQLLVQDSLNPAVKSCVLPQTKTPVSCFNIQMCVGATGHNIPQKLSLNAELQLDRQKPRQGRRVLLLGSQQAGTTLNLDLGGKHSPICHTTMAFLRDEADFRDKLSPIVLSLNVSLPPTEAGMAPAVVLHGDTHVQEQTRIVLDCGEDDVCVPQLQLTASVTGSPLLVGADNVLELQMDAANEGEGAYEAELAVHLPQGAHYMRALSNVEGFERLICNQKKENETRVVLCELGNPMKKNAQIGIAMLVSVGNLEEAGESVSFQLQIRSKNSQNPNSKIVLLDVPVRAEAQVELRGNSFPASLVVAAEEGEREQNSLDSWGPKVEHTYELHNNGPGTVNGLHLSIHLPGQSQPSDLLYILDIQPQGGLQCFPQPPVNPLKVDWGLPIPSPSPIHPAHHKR
T1 sequence (P08514 891-1039 limits assumed): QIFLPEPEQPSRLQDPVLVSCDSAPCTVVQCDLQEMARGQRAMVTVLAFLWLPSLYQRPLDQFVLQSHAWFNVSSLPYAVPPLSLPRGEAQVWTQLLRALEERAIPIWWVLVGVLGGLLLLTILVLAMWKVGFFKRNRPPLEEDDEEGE
In turn, `NCCC(=O)Nc1ccc2nc(N3CCNCC3)[nH]c(=O)c2c1` gave an IC50 of 5 nM. Compound `NCCCC(=O)Nc1ccc2nc(N3CCNCC3)[nH]c(=O)c2c1` came in with an IC50 of 2.2 nM. On the same count and under the same terms, the figure for `O=C(Nc1ccc2nc(N3CCNCC3)[nH]c(=O)c2c1)C1CCNCC1` is 3.8 nM.

A further experiment addresses T1, Integrin alpha-IIb/beta-3. Put plainly: Inhibition of FITC-labeled fibrinogen binding to integrin alpha2bbeta3 open form in human washed platelets. In short, it runs like this: as §1
The compound `CCCCS(=O)(=O)N[C@H](CNC(=O)CCNC(=O)c1ccc2c(c1)CNCC2)C(=O)O` yielded an IC50 of 79 nM. Same read-out and setting: then `CCCCS(=O)(=O)N[C@@H](CNC(=O)CCNC(=O)c1ccc2c(c1)CNCC2)C(=O)O`, with 62 nM; and `O=C(CCNC(=O)c1ccc2c(c1)CNCC2)NC[C@H](NS(=O)(=O)c1ccccc1)C(=O)O`, with 0.22 nM. On the same count and under the same terms, then `O=C(CCNC(=O)c1ccc2c(c1)CNCC2)NC[C@@H](NS(=O)(=O)c1ccccc1)C(=O)O`, with 0.96 nM.

For another experiment, the target named is T1, Integrin alpha-IIb/beta-3. Description: Antagonist activity against integrin alpha2bbeta3 in human platelet rich plasma. In short, it runs like this: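 Human platelet-rich plasma, aggregation induced by ADP and followed by Born's light-transmission method. Inhibition of aggregation by the test compound is reported as IC50. Pure enantiomers tested.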
For `CCc1nn2c(=O)cc(N3CCNCC3)nc2s1`, the IC50 worked out at 13000 nM.

For `N=C(N)c1ccc2cc(OC(=O)c3ccc(N=C(N)N)cc3)ccc2c1` [NAFAMOSTAT], the midpoint of inhibition, the IC50, lay at 12500 nM.
